# H69AR inhibit: growth inhibitors of human H69AR lung tumor cells; actives 6% (n = 85,000); H69AR lung tumor viability, ATP luminescence, 72 h; stronger effect = lower value; viability, % at 10 µM;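 active = viability at or below 40%; inactive = viability above 40%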;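 note: multidrug resistant small cell line overexpressing MRP-1 efflux transporter; 100% = mean luminescence of untreated control wells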
# bCat KO growth: beta-catenin-lacking colon tumor cell growth suppression; actives 1.5% (n = 140,000); HCT116 beta-catenin knockout viability, CellTiter-Glo, 60 h; stronger effect = lower value; AID 818; viability, % at 10 µM;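 active = viability at or under a set limit, the compound median less 4 SD, cut at about 6% in these data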;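 note: 0% = Hyamine 1622 control at 20 µM and 100% = untreated cell control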
# HCT116 PTEN-null: growth suppressors of cells with PTEN tumor suppressor deletion | actives 1.2% (n = 140,000) | viability, % at 10 µM | AID 827 | HCT116 PTEN-null viability, CellTiter-Glo, 60 h; stronger effect = lower value;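 active = viability at or below a set limit, 4 SD under the median of all tested compounds, cut at about 3.7% in these data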;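 note: PTEN knockout HCT116 line with beta catenin targeted HCT116 as companion control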
# HUVEC prolif 384: human endothelial cell proliferation inhibition. viability, % at 10 µM (by protocol). AID 648. HUVEC proliferation, CellTiter-Glo luminescence, 72 h; stronger effect = lower value. actives 1.1% (n = 86,000);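 active = viability at or below 30%; inactive = viability above 30%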;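 note: 100% = median luminescence of DMSO-only cell control wells on each plate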
# Lung fibro prol: blocks proliferation of human lung fibroblasts; AID 719; viability, % at 10 µM; LL 47 human lung fibroblast viability, ATP luminescence; stronger effect = lower value; actives 1.1% (n = 85,000);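 active = viability at or below 50% in the single dose screen; inactive = viability above 50%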;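 note: compound exposure lasted 72 h before the ATP readout; 100% = median luminescence of untreated cell-only wells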
#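 Benchmarks: Cell-only wells, no compound | Test system: LL 47 human lung fibroblasts, passage 12 or lower | Input: 1,150 cells/well | Measured by: CellTiter-Glo luminescence measuring cellular ATP | Medium: IMEM, 15% FBS supplement | Schedule: Overnight attachment after seeding, then 72 h compound exposure at 37 °C | Doses: Compound addition at 0.1% DMSO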
# * marks the source's active call; other numbers are inactive results; . = no result shown. Only a selection was taken, and hits are over-represented in it overall.
SMILES,H69AR inhibit,bCat KO growth,HCT116 PTEN-null,HUVEC prolif 384,Lung fibro prol
CC1=CC(C)=Nc2ccc(C)cc2N1,17.9*,99.0,96.8,96.6,100.0
Nc1c(C(=O)NC2CCCCC2)c2nc3ccccc3nc2n1/N=C/c1ccco1,26.5*,.,.,49.8,75.9
CCOC(=O)c1c(NC(=O)C(C)N2CCN(S(=O)(=O)c3cccs3)CC2)sc2c1CCC(C)C2 (centres undefined),.,84.2,79.1,.,.
COc1cccc2sc(Nc3nnc(-c4cccs4)o3)nc12,22.6*,2.6*,8.2,2.8*,41.2*
Cc1ccc(-c2nc3ccccc3c(=O)n2NC(=S)N(C)C)cc1,.,86.1,92.9,.,.
CC(C)n1c(SCC(=O)Nc2nc3ccccc3s2)nc2c1c(=O)n(C)c(=O)n2C,29.1*,72.6,62.3,68.8,95.6
Cc1sc2nc(CN3CCCCC3)nc(Cl)c2c1C,.,5.4*,5.2,.,.
CCCSc1nnc(NC(=O)Nc2ccc(F)cc2)s1,10.8*,42.3,41.5,46.8,47.0*
C[C@]12CCC(=O)C=C1CC[C@@H]1[C@@H]2CC[C@@]2(C)[C@H]1CC[C@]2(O)C(=O)CO,67.7,75.6,96.5,91.9,102.0
COc1cc2c(cc1NC(=S)Nc1cccc3ccccc13)oc1ccccc12,.,74.0,70.1,.,.
CN1C2C=C3C(C#N)=C(N)C(C#N)(C#N)[C@@H](c4cccc(F)c4)[C@@H]3C1CC2 (some centres undefined),81.5,93.5,96.9,99.8,98.3
O=C(c1ccc2snnc2c1)N1CCSCC1,35.3*,101.0,101.6,91.7,.
O=C1/C(=C/c2cccnc2)Oc2cc(OS(=O)(=O)c3ccc(F)cc3)ccc21,35.3*,81.2,87.9,94.1,94.8
COc1ccc(S(=O)(=O)N2c3cc(Cl)ccc3Oc3nc4ccccc4nc32)cc1,29.0*,12.6,13.0,47.8,56.3
N#CCCSc1nc(N2CCOCC2)c2c(c1C#N)CCCC2,37.8*,87.7,84.4,89.0,81.3
COc1ccc2[nH]cc(C(=O)CN3CCN(C(=O)c4ccco4)CC3)c2c1,79.3,101.8,103.7,29.2*,107.5
COc1cc(OC)c(OC)cc1/C=N/NC(=S)NCC1CCCO1 (centres undefined),.,97.6,107.3,.,.
C/C=C/C(=O)OCC(=O)Nc1nc2ccc(C)cc2s1,29.4*,94.3,85.0,94.0,100.7
CCOC(=O)N1CCc2c(sc(NC(=O)c3ccc(S(=O)(=O)N4CCCC4)cc3)c2C#N)C1,13.3*,83.2,76.5,64.5,38.2*
N#Cc1c(N2CCN(C(=O)c3ccccc3)CC2)nc(-c2ccccc2)c2c1CCCC2,14.5*,77.0,73.6,69.0,91.3
COC(=O)Oc1nsnc1N1CCOCC1,2.7*,100.8,118.5,94.1,92.6
Cc1cc(C)cc(NC(=O)/C=C/c2ccc([N+](=O)[O-])s2)c1,.,26.0,14.2,.,.
COc1nnc(-c2ccc(N3CCCCC3)c(NC(C)=O)c2)c2ccccc12,79.0,98.1,100.4,91.5,101.8
Cc1ccc2nc(-c3sc4nc(C)cc(C)c4c3N)[nH]c2c1,15.0*,77.9,83.0,42.5,95.3
COc1ccccc1CNC(=O)C1CC(c2ccccc2[N+](=O)[O-])=NO1 (centres undefined),.,88.4,91.4,.,.
SMILES,H69AR inhibit,bCat KO growth,HCT116 PTEN-null,HUVEC prolif 384,Lung fibro prol
CC(C)Cn1c(N)c(C(=O)CSc2ncnc3sc4c(c23)CCCC4)c(=O)n(C)c1=O,.,44.2,14.1,.,.
O=[N+]([O-])c1cccc(CSc2nnc(Cc3ccccc3)n2-c2ccc(F)cc2)c1,.,88.4,80.2,.,.
COc1cc(C)c(Cl)cc1S(=O)(=O)n1cnc(C)c1,86.0,101.4,101.7,88.2,92.0
O=S(=O)(CCN(CCS(=O)(=O)C(F)(F)F)CC1CCCO1)C(F)(F)F (centres undefined),98.0,1.6*,1.5*,93.3,44.1*
COc1ccc(Oc2c(Cl)cnn(-c3ccc(F)cc3)c2=O)cc1,.,94.6,92.8,.,.
N#CC(c1cccc(Cl)c1)c1ncc(C(F)(F)F)cc1Cl (centres undefined),.,97.8,96.0,.,.
O=C(c1ccc(Cn2cc(Br)cn2)cc1)N1CCN(c2ccccc2)CC1,8.8*,56.7,42.8,55.2,90.4
CS(=O)(=O)N(Cc1ccccc1)c1ccc(C(=O)N2CCc3ccccc3C2)cc1,82.2,65.3,62.1,99.2,98.2
CCC(C)NC(=O)c1c(N)n(/N=C/c2ccccn2)c2nc3ccccc3nc12 (centres undefined),11.3*,22.4,12.5,12.2*,98.7
COc1cc2c(C(=O)N3CCN(c4cccc(Cl)c4)CC3)cn(C)c(=O)c2cc1OC,.,34.4,35.3,.,.
CCOC(=O)CSC1=C(C#N)C(c2ccccc2OCC)C(C#N)C(=O)N1 (centres undefined),27.3*,95.1,91.5,69.6,93.4

# Compound activity as filed in PubChem.
